From ChEMBL document CHEMBL1909580, “Branched-chain C-cyano pyranonucleosides: synthesis of 3'-C-cyano & 3'-C-cyano-3'-deoxy pyrimidine pyranonucleosides as novel cytotoxic agents” (Eur J Med Chem, 2011)
Active and inactive are the calls of the source. No cut-off for these calls is given here.

Assays:
[1] = tested on: L1210; experiment: Cytostatic activity against mouse L1210 cells; format: functional, cell-based
How it was run: (§1)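 Cell proliferation was measured with the test agents present. IC50 is the concentration giving 50% inhibition of proliferation, given as the mean ± S.D. of 2–3 independent experiments.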

[2] = tested on: CCRF-CEM; experiment: Cytostatic activity against human CEM cells; format: functional, cell-based
How it was run: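 Uninfected CEM cells were run in parallel with the HIV assay for 4 days at 37 °C. IC50 is the concentration inhibiting cell proliferation by 50%, given as the mean ± S.D. of 2–3 independent experiments.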

[3] = tested on: HeLa; experiment: Cytostatic activity against human HeLa cells; format: functional, cell-based; how it was run: as §1
[4] = tested on: Human alphaherpesvirus 1; experiment: Antiviral activity against HSV1 infected in human HEL cells assessed as inhibition of virus-induced cytopathicity at 100 uM; format: functional, organism-based
How it was run: (§2)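 Confluent cell monolayers in microtiter plates were inoculated with 100 CCID50 of virus in the presence of varying test concentrations. 1 CCID50 is the virus dose infecting 50% of cultures. Cytopathicity was scored once it was complete in untreated virus-infected controls.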

[5] = tested on: Human alphaherpesvirus 2; experiment: Antiviral activity against HSV2 infected in human HEL cells assessed as inhibition of virus-induced cytopathicity at 100 uM; format: functional, organism-based; how it was run: as §2
[6] = tested on: Vaccinia virus; experiment: Antiviral activity against Vaccinia virus infected in human HEL cells assessed as inhibition of virus-induced cytopathicity at 100 uM; format: functional, organism-based; settings: Orthopoxvirus vaccinia
How it was run: (§3)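 Confluent cell monolayers were infected with 100 CCID50 of virus (1 CCID50 infects 50% of cultures) in the presence of varying concentrations of test compound. Virus-induced cytopathicity was scored once it was complete in the untreated infected controls.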

[7] = tested on: Vesicular stomatitis virus; experiment: Antiviral activity against VSV infected in human HEL cells assessed as inhibition of virus-induced cytopathicity at 100 uM; format: functional, organism-based; how it was run: as §3
[8] = tested on: Human respirovirus 3; experiment: Antiviral activity against Parainfluenza 3 virus infected in african green monkey Vero cells assessed as inhibition of virus-induced cytopathicity at 100 uM; format: functional, organism-based; how it was run: as §2
[9] = tested on: Mammalian orthoreovirus 1; experiment: Antiviral activity against Reovirus1 infected in african green monkey Vero cells assessed as inhibition of virus-induced cytopathicity at 100 uM; format: functional, organism-based; how it was run: as §2
[10] = tested on: Coxsackievirus B4; experiment: Antiviral activity against Coxsackievirus B4 infected in african green monkey Vero cells assessed as inhibition of virus-induced cytopathicity at 100 uM; format: functional, organism-based; how it was run: as §2
[11] = tested on: Punta Toro virus; experiment: Antiviral activity against Punta Toro virus infected in african green monkey Vero cells assessed as inhibition of virus-induced cytopathicity at 100 uM; format: functional, organism-based; how it was run: as §2
[12] = tested on: Vesicular stomatitis virus; experiment: Antiviral activity against VSV infected in human HeLa cells assessed as inhibition of virus-induced cytopathicity at 100 uM; format: functional, organism-based; how it was run: as §3
[13] = tested on: Coxsackievirus B4; experiment: Antiviral activity against Coxsackievirus B4 infected in human HeLa cells assessed as inhibition of virus-induced cytopathicity at 100 uM; format: functional, organism-based; how it was run: as §2
[14] = tested on: Respiratory syncytial virus; experiment: Antiviral activity against RSV infected in human HeLa cells assessed as inhibition of virus-induced cytopathicity at 100 uM; format: functional, organism-based; how it was run: as §2
[15] = tested on: Influenza A virus; experiment: Antiviral activity against influenza A virus H1N1 infected in MDCK cells assessed as inhibition of virus-induced cytopathicity at 100 uM; format: functional, organism-based; how it was run: as §3
[16] = tested on: Influenza A virus; experiment: Antiviral activity against influenza A virus H3N2 infected in MDCK cells assessed as inhibition of virus-induced cytopathicity at 100 uM; format: functional, organism-based; how it was run: as §3
[17] = tested on: Influenza B virus; experiment: Antiviral activity against influenza B virus infected in MDCK cells assessed as inhibition of virus-induced cytopathicity at 100 uM; format: functional, organism-based; how it was run: as §3
[18] = tested on: Feline coronavirus; experiment: Antiviral activity against Feline coronavirus infected in feline CRFK cells assessed as inhibition of virus-induced cytopathicity at 100 uM; format: functional, organism-based; how it was run: as §2
[19] = tested on: Felid alphaherpesvirus 1; experiment: Antiviral activity against Feline herpesvirus infected in […] cells assessed as inhibition of virus-induced cytopathicity at 100 uM; format: functional, organism-based
[20] = tested on: Human immunodeficiency virus 1; experiment: Antiviral activity against HIV1 3B infected in CEM cells assessed as inhibition of virus-induced cytopathicity at 100 uM; format: functional, organism-based; settings: CCRF-CEM
How it was run: (§4)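 Virus stocks were titrated in CEM cells as CCID50. CEM cells at ~3 × 10^5 cells/ml were infected with ~100 CCID50 and immediately added to wells holding various test concentrations. After 4 days at 37 °C, giant cell formation was scored microscopically.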

[21] = tested on: Human immunodeficiency virus 2; experiment: Antiviral activity against HIV-2 ROD infected in CEM cells assessed as inhibition of virus-induced cytopathicity at 100 uM; format: functional, organism-based; settings: ISOLATE ROD, CCRF-CEM; how it was run: as §4

O=c1[nH]cc(F)c(=O)[nH]1 [FLUOROURACIL]
IC50 [1]: 0.49 µM
IC50 [2]: 18 µM
IC50 [3]: 0.54 µM

N#C[C@H]1[C@@H](O)[C@H](n2ccc(O)nc2=O)O[C@H](CO)[C@H]1O
inhibition [4]: inactive
inhibition [5]: inactive
inhibition [6]: inactive
inhibition [7]: inactive
inhibition [8]: inactive
inhibition [9]: inactive
inhibition [10]: inactive
inhibition [11]: inactive
inhibition [12]: inactive
inhibition [13]: inactive
inhibition [14]: inactive
inhibition [15]: inactive
inhibition [16]: inactive
inhibition [17]: inactive
inhibition [18]: inactive
inhibition [19]: inactive
inhibition [20]: inactive
inhibition [21]: inactive
IC50 [1]: > 500 µM
IC50 [2]: > 500 µM
IC50 [3]: 811 µM

N#C[C@H]1[C@@H](O)[C@H](n2ccc(N)nc2=O)O[C@H](CO)[C@H]1O
inhibition [4]: inactive
inhibition [5]: inactive
inhibition [6]: inactive
inhibition [7]: inactive
inhibition [8]: inactive
inhibition [9]: inactive
inhibition [10]: inactive
inhibition [11]: inactive
inhibition [12]: inactive
inhibition [13]: inactive
inhibition [14]: inactive
inhibition [15]: inactive
inhibition [16]: inactive
inhibition [17]: inactive
inhibition [18]: inactive
inhibition [19]: inactive
inhibition [20]: inactive
inhibition [21]: inactive
IC50 [1]: > 750 µM
IC50 [2]: > 750 µM
IC50 [3]: > 750 µM

N#C[C@]1(O)[C@H](O)[C@@H](CO)O[C@@H](n2ccc(O)nc2=O)[C@@H]1O
inhibition [4]: inactive
inhibition [5]: inactive
inhibition [6]: inactive
inhibition [7]: inactive
inhibition [8]: inactive
inhibition [9]: inactive
inhibition [10]: inactive
inhibition [11]: inactive
inhibition [12]: inactive
inhibition [13]: inactive
inhibition [14]: inactive
inhibition [15]: inactive
inhibition [16]: inactive
inhibition [17]: inactive
inhibition [18]: inactive
inhibition [19]: inactive
inhibition [20]: inactive
inhibition [21]: inactive
IC50 [1]: 417 µM
IC50 [2]: > 500 µM
IC50 [3]: > 500 µM

Cc1cn([C@@H]2O[C@H](CO)[C@@H](O)[C@@H](C#N)[C@H]2O)c(=O)nc1O
inhibition [4]: inactive
inhibition [5]: inactive
inhibition [6]: inactive
inhibition [7]: inactive
inhibition [8]: inactive
inhibition [9]: inactive
inhibition [10]: inactive
inhibition [11]: inactive
inhibition [12]: inactive
inhibition [13]: inactive
inhibition [14]: inactive
inhibition [15]: inactive
inhibition [16]: inactive
inhibition [17]: inactive
inhibition [18]: inactive
inhibition [19]: inactive
inhibition [20]: inactive
inhibition [21]: inactive
IC50 [1]: > 750 µM
IC50 [2]: > 750 µM
IC50 [3]: > 750 µM

N#C[C@]1(O)[C@H](O)[C@@H](CO)O[C@@H](n2ccc(N)nc2=O)[C@@H]1O
inhibition [4]: inactive
inhibition [5]: inactive
inhibition [6]: inactive
inhibition [7]: inactive
inhibition [8]: inactive
inhibition [9]: inactive
inhibition [10]: inactive
inhibition [11]: inactive
inhibition [12]: inactive
inhibition [13]: inactive
inhibition [14]: inactive
inhibition [15]: inactive
inhibition [16]: inactive
inhibition [17]: inactive
inhibition [18]: inactive
inhibition [19]: inactive
inhibition [20]: inactive
inhibition [21]: inactive
IC50 [1]: 147 µM
IC50 [2]: > 500 µM
IC50 [3]: 377 µM

N#C[C@]1(O)[C@H](O)[C@@H](CO)O[C@@H](n2cc(F)c(O)nc2=O)[C@@H]1O
inhibition [4]: inactive
inhibition [5]: inactive
inhibition [6]: inactive
inhibition [7]: inactive
inhibition [8]: inactive
inhibition [9]: inactive
inhibition [10]: inactive
inhibition [11]: inactive
inhibition [12]: inactive
inhibition [13]: inactive
inhibition [14]: inactive
inhibition [15]: inactive
inhibition [16]: inactive
inhibition [17]: inactive
inhibition [18]: inactive
inhibition [19]: inactive
inhibition [20]: inactive
inhibition [21]: inactive
IC50 [1]: 1.9 µM
IC50 [2]: 32 µM
IC50 [3]: 4.5 µM

Cc1cn([C@@H]2O[C@H](CO)[C@@H](O)[C@@](O)(C#N)[C@H]2O)c(=O)nc1O
inhibition [4]: inactive
inhibition [5]: inactive
inhibition [6]: inactive
inhibition [7]: inactive
inhibition [8]: inactive
inhibition [9]: inactive
inhibition [10]: inactive
inhibition [11]: inactive
inhibition [12]: inactive
inhibition [13]: inactive
inhibition [14]: inactive
inhibition [15]: inactive
inhibition [16]: inactive
inhibition [17]: inactive
inhibition [18]: inactive
inhibition [19]: inactive
inhibition [20]: inactive
inhibition [21]: inactive
IC50 [1]: 539 µM
IC50 [2]: > 500 µM
IC50 [3]: > 500 µM

N#C[C@H]1[C@@H](O)[C@H](n2cc(F)c(O)nc2=O)O[C@H](CO)[C@H]1O
inhibition [4]: inactive
inhibition [5]: inactive
inhibition [6]: inactive
inhibition [7]: inactive
inhibition [8]: inactive
inhibition [9]: inactive
inhibition [10]: inactive
inhibition [11]: inactive
inhibition [12]: inactive
inhibition [13]: inactive
inhibition [14]: inactive
inhibition [15]: inactive
inhibition [16]: inactive
inhibition [17]: inactive
inhibition [18]: inactive
inhibition [19]: inactive
inhibition [20]: inactive
inhibition [21]: inactive
IC50 [1]: 550 µM
IC50 [2]: > 500 µM
IC50 [3]: 819 µM
